In ChEMBL document CHEMBL3611989, “Discovery and characterization of aryl isonitriles as a new class of compounds versus methicillin- and vancomycin-resistant Staphylococcus aureus” (Eur J Med Chem, 2015):
In brackets after ≈: the same amount, converted by molar mass.

Tests used:
Format in all cases: functional
Staphylococcus aureus [1] = test: Antimicrobial activity against methicillin-sensitive Staphylococcus aureus NRS72 assessed as reduction in bacterial growth incubated for 18 to 20 hrs at 37 degC by broth microdilution method
Procedure, shortened: (§1)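 Modified CLSI broth microdilution. Bacterial suspension of about 1 × 10^5 CFU/mL in tryptic soy broth. Each agent was added in triplicate to the first row and serially diluted down the plate. Plates were incubated at 37 °C for 18-20 h. MIC was read as the lowest concentration with no visible growth.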

Staphylococcus aureus [2] = test: Antimicrobial activity against methicillin-resistant Staphylococcus aureus USA700 assessed as reduction in bacterial growth incubated for 18 to 20 hrs at 37 degC by broth microdilution method; procedure, shortened: as §1
Staphylococcus aureus [3] = test: Antimicrobial activity against methicillin-resistant Staphylococcus aureus USA500 assessed as reduction in bacterial growth incubated for 18 to 20 hrs at 37 degC by broth microdilution method; procedure, shortened: as §1
Staphylococcus aureus [4] = test: Antimicrobial activity against methicillin-resistant Staphylococcus aureus USA100 assessed as reduction in bacterial growth incubated for 18 to 20 hrs at 37 degC by broth microdilution method; procedure, shortened: as §1
Staphylococcus aureus [5] = test: Antimicrobial activity against methicillin-resistant Staphylococcus aureus USA200 assessed as reduction in bacterial growth incubated for 18 to 20 hrs at 37 degC by broth microdilution method; procedure, shortened: as §1
Staphylococcus aureus [6] = test: Antimicrobial activity against vancomycin-intermediate-resistant Staphylococcus aureus NRS1 assessed as reduction in bacterial growth incubated for 18 to 20 hrs at 37 degC by broth microdilution method; procedure, shortened: as §1
Staphylococcus aureus [7] = test: Antimicrobial activity against methicillin-resistant Staphylococcus aureus NRS119 assessed as reduction in bacterial growth incubated for 18 to 20 hrs at 37 degC by broth microdilution method; procedure, shortened: as §1
Staphylococcus aureus [8] = test: Antimicrobial activity against methicillin-resistant Staphylococcus aureus USA300 assessed as reduction in bacterial growth incubated for 18 to 20 hrs at 37 degC by broth microdilution method; procedure, shortened: as §1
Staphylococcus aureus [9] = test: Antimicrobial activity against vancomycin-resistant Staphylococcus aureus VRS2 assessed as reduction in bacterial growth incubated for 18 to 20 hrs at 37 degC by broth microdilution method; procedure, shortened: as §1

Structure (SMILES)	MIC (Staphylococcus aureus [1]) [µM]	MIC (Staphylococcus aureus [2]) [µM]	MIC (Staphylococcus aureus [3]) [µM]	MIC (Staphylococcus aureus [4]) [µM]	MIC (Staphylococcus aureus [5]) [µM]	MIC (Staphylococcus aureus [6]) [µM]	MIC (Staphylococcus aureus [7]) [µM]	MIC (Staphylococcus aureus [8]) [µM]	MIC (Staphylococcus aureus [9]) [µM]
[C-]#[N+]c1ccccc1-c1ccccc1	> 128	16 (≈ 2.87 µg/mL)	> 128	16 (≈ 2.87 µg/mL)	16 (≈ 2.87 µg/mL)	8 (≈ 1.43 µg/mL)	> 128	> 128	> 128
[C-]#[N+]c1ccccc1/C=C(\CC)c1ccc(C(F)(F)F)cc1	8 (≈ 2.41 µg/mL)					8 (≈ 2.41 µg/mL)	64 (≈ 19.3 µg/mL)	32 (≈ 9.64 µg/mL)	16 (≈ 4.82 µg/mL)
[C-]#[N+]c1ccccc1/C=C/c1ccc(CCCC)cc1	> 128		> 128		> 128		> 128	> 128	> 128
[C-]#[N+]c1ccccc1C=C1CCCCC1	8 (≈ 1.58 µg/mL)	16 (≈ 3.16 µg/mL)	> 128	16 (≈ 3.16 µg/mL)	64 (≈ 12.6 µg/mL)	4 (≈ 0.789 µg/mL)	> 128	> 128	> 128
[C-]#[N+]c1cccc(/C=C/c2ccccn2)c1	64 (≈ 13.2 µg/mL)	64 (≈ 13.2 µg/mL)	64 (≈ 13.2 µg/mL)	32 (≈ 6.6 µg/mL)	64 (≈ 13.2 µg/mL)	128 (≈ 26.4 µg/mL)	128 (≈ 26.4 µg/mL)	32 (≈ 6.6 µg/mL)	128 (≈ 26.4 µg/mL)
[C-]#[N+]c1ccc(/C=C/c2ccccn2)cc1	64 (≈ 13.2 µg/mL)	128 (≈ 26.4 µg/mL)	64 (≈ 13.2 µg/mL)	128 (≈ 26.4 µg/mL)	128 (≈ 26.4 µg/mL)	64 (≈ 13.2 µg/mL)	128 (≈ 26.4 µg/mL)	32 (≈ 6.6 µg/mL)	64 (≈ 13.2 µg/mL)
[C-]#[N+]c1cccc(/C=C/c2cccnc2)c1	64 (≈ 13.2 µg/mL)	64 (≈ 13.2 µg/mL)	64 (≈ 13.2 µg/mL)	32 (≈ 6.6 µg/mL)	64 (≈ 13.2 µg/mL)	64 (≈ 13.2 µg/mL)	64 (≈ 13.2 µg/mL)	32 (≈ 6.6 µg/mL)	64 (≈ 13.2 µg/mL)
[C-]#[N+]c1ccccc1/C=C/c1ccncc1	64 (≈ 13.2 µg/mL)	32 (≈ 6.6 µg/mL)	32 (≈ 6.6 µg/mL)	32 (≈ 6.6 µg/mL)	32 (≈ 6.6 µg/mL)	64 (≈ 13.2 µg/mL)	64 (≈ 13.2 µg/mL)	32 (≈ 6.6 µg/mL)	64 (≈ 13.2 µg/mL)
[C-]#[N+]c1cccc(/C=C/c2ccncc2)c1	64 (≈ 13.2 µg/mL)	64 (≈ 13.2 µg/mL)	64 (≈ 13.2 µg/mL)	32 (≈ 6.6 µg/mL)	64 (≈ 13.2 µg/mL)	32 (≈ 6.6 µg/mL)	32 (≈ 6.6 µg/mL)	32 (≈ 6.6 µg/mL)	64 (≈ 13.2 µg/mL)
N#Cc1ccccc1/C=C/c1ccccc1	> 128	> 128	> 128	> 128	> 128	> 128	> 128	> 128	> 128
[C-]#[N+]c1ccc(C)cc1-c1ccc(C(C)(C)C)cc1	> 128	16 (≈ 3.99 µg/mL)	> 128	16 (≈ 3.99 µg/mL)	16 (≈ 3.99 µg/mL)	4 (≈ 0.997 µg/mL)	64 (≈ 16 µg/mL)	> 128	> 128
[C-]#[N+]c1ccc(C)cc1-c1ccc(C(F)(F)F)cc1	> 128	> 128	> 128	> 128	> 128	> 128	> 128	> 128	> 128
Nc1ccccc1CCc1ccccc1	> 128	> 64	> 64	> 128	32 (≈ 6.31 µg/mL)	8 (≈ 1.58 µg/mL)	> 128	> 128	> 64
[C-]#[N+]c1ccccc1CCc1ccccc1	64 (≈ 13.3 µg/mL)	32 (≈ 6.63 µg/mL)	128 (≈ 26.5 µg/mL)	4 (≈ 0.829 µg/mL)	16 (≈ 3.32 µg/mL)	2 (≈ 0.415 µg/mL)	2 (≈ 0.415 µg/mL)	4 (≈ 0.829 µg/mL)	64 (≈ 13.3 µg/mL)
CN[C@H](CC(C)C)C(=O)N[C@H]1C(=O)N[C@@H](CC(N)=O)C(=O)N[C@H]2C(=O)N[C@H]3C(=O)N[C@H](C(=O)N[C@H](C(=O)O)c4cc(O)cc(O)c4-c4cc3ccc4O)[C@H](O)c3ccc(c(Cl)c3)Oc3cc2cc(c3O[C@@H]2O[C@H](CO)[C@@H](O)[C@H](O)[C@H]2O[C@H]2C[C@](C)(N)[C@H](O)[C@H](C)O2)Oc2ccc(cc2Cl)[C@H]1O [VANCOMYCIN]	< 1		4 (≈ 5.8 µg/mL)	2 (≈ 2.9 µg/mL)		8 (≈ 11.6 µg/mL)			128 (≈ 186 µg/mL)
